Measurements taken from ChEMBL document CHEMBL4732035, “Design, synthesis, crystal structure and anti-plasmodial evaluation of tetrahydrobenzo[4,5]thieno[2,3-d]pyrimidine derivatives” (RSC Med Chem, 2021).

Key:
Plasmodium falciparum = assay: Antiplasmodial activity against chloroquine-resistant Plasmodium falciparum W2 assessed as growth inhibition after 48 hrs by flow cytometer; assay type: functional, organism-based; details: W2, 48 h
How it was run: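 Ring-stage W2 cultures in microwells exposed 48 h to a range of compound concentrations, added from DMSO stocks. Parasites then fixed in 1% formaldehyde/PBS pH 7.4 (48 h, RT) and stained with YOYO-1 (1 nM) in 0.1% Triton X-100/PBS. Parasitemia counted by flow cytometry (forward scatter vs fluorescence). IC50 fitted from % parasitemia vs untreated controls (R2 >0.95).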

HeLa = assay: Cytotoxicity against human HeLa cells assessed as reduction in cell viability preincubated for 24 hrs measured after 4 hrs by MTT assay; assay type: functional, cell-based
How it was run: (§1)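 Cells were grown in DMEM with 10% fetal bovine serum, seeded at 1 × 10^4 cells per well and left 24 h at 37 °C to adhere. A range of compound concentrations was added for 24 h. Medium was then removed, MTT solution (4 mg mL−1) added for 4 h, and formazan dissolved in DMSO. Survival was expressed against untreated wells, and IC50 was fitted by log(inhibitor)–response nonlinear regression from three independent experiments.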

[1] = Selectivity index, ratio of IC50 for human A549 cells to IC50 for chloroquine-resistant Plasmodium falciparum W2; assay type: toxicity; details: read-out: Selectivity Index
How it was run: (§2)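 Selectivity index is cell-line IC50 (A549 for line 2, HeLa for line 3) divided by W2 IC50. Cells grown in DMEM with 10% FBS, seeded at 1 × 10^4 per well and allowed to adhere 24 h at 37 °C. They were then exposed to graded concentrations for 24 h. MTT (4 mg/mL) was added for 4 h and formazan dissolved in DMSO. IC50 from log(inhibitor)-response fits, three independent experiments.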

A549 = assay: Cytotoxicity against human A549 cells assessed as reduction in cell viability preincubated for 24 hrs measured after 4 hrs by MTT assay; assay type: functional, cell-based; how it was run: as §1
[2] = Selectivity index, ratio of IC50 for human HeLa cells to IC50 for chloroquine-resistant Plasmodium falciparum W2; assay type: toxicity; details: read-out: Selectivity Index; how it was run: as §2

Row | SMILES | IC50 (Plasmodium falciparum) [µM] | IC50 (HeLa) [µM] | selectivity ratio [1] | IC50 (A549) [µM] | selectivity ratio [2]
1 | COc1cccc(C(c2ccc(C)cc2)N2CCN(c3ncnc4sc5c(c34)CCCC5)CC2)c1O (stereo not drawn) | 3.96 | – | – | – | –
2 | Oc1ccccc1C(c1ccc(F)c(Cl)c1)N1CCN(c2ncnc3sc4c(c23)CCCC4)CC1 (stereo not drawn) | 1.06 | 6.4 | 8.01 | 8.5 | 6.03
3 | Oc1ccccc1C(c1ccc(C(F)(F)F)cc1)N1CCN(c2ncnc3sc4c(c23)CCCC4)CC1 (stereo not drawn) | 1.37 | – | – | – | –
4 | Oc1ccccc1C(c1ccc(Cl)c(Cl)c1)N1CCN(c2ncnc3sc4c(c23)CCCC4)CC1 (stereo not drawn) | 0.752 | 10.3 | 15.3 | 11.5 | 13.7
5 | Cc1ccc(C(c2ccccc2O)N2CCN(c3ncnc4sc5c(c34)CCCC5)CC2)cc1 (stereo not drawn) | 1.34 | – | – | – | –
6 | Oc1ccccc1C(c1ccc(OC(F)(F)F)cc1)N1CCN(c2ncnc3sc4c(c23)CCCC4)CC1 (stereo not drawn) | 1.18 | 9.1 | 6.09 | 7.2 | 7.7
7 | Oc1ccccc1C(c1ccc(F)c(F)c1)N1CCN(c2ncnc3sc4c(c23)CCCC4)CC1 (stereo not drawn) | 1.04 | 12.7 | 8.43 | 8.7 | 12.3
8 | COc1cccc(C(c2ccc(F)cc2)N2CCN(c3ncnc4sc5c(c34)CCCC5)CC2)c1O (stereo not drawn) | 2.26 | – | – | – | –
9 | COc1cccc(C(c2ccc(C(F)(F)F)cc2)N2CCN(c3ncnc4sc5c(c34)CCCC5)CC2)c1O (stereo not drawn) | 0.749 | 7.1 | 9.86 | 7.3 | 9.59
10 | Oc1ccccc1C(c1ccc(F)cc1)N1CCN(c2ncnc3sc4c(c23)CCCC4)CC1 (stereo not drawn) | 1.62 | – | – | – | –
11 | COc1cccc(C(c2ccc(F)c(F)c2)N2CCN(c3ncnc4sc5c(c34)CCCC5)CC2)c1O (stereo not drawn) | 1.13 | – | – | – | –
12 | COc1cccc(C(c2ccc(OC(F)(F)F)cc2)N2CCN(c3ncnc4sc5c(c34)CCCC5)CC2)c1O (stereo not drawn) | 1.22 | – | – | – | –
13 | COc1cccc(C(c2ccc(Cl)c(Cl)c2)N2CCN(c3ncnc4sc5c(c34)CCCC5)CC2)c1O (stereo not drawn) | 1.34 | – | – | – | –
14 | COc1ccc(C(c2cccc(OC)c2O)N2CCN(c3ncnc4sc5c(c34)CCCC5)CC2)cc1 (stereo not drawn) | 6.41 | – | – | – | –
15 | COc1cccc2c1C(=O)c1c(O)c3c(c(O)c1C2=O)C[C@@](O)(C(=O)CO)C[C@@H]3O[C@H]1C[C@H](N)[C@H](O)[C@H](C)O1 [DOXORUBICIN] | – | 5.7 | – | 5.5 | –
16 | COc1ccc(C(c2ccccc2O)N2CCN(c3ncnc4sc5c(c34)CCCC5)CC2)cc1 (stereo not drawn) | 2.42 | – | – | – | –
17 | COc1cccc(C(c2ccc(F)c(Cl)c2)N2CCN(c3ncnc4sc5c(c34)CCCC5)CC2)c1O (stereo not drawn) | 1.17 | – | – | – | –
